From ChEMBL document CHEMBL5230173, “Site-directed late-stage diversification of macrocyclic nannocystins facilitating anticancer SAR and mode of action studies” (RSC Med Chem, 2023)
pIC50: −log10 of the molar value.

Assays:
HCT-8 = test: Antiproliferative activity against human HCT-8 cells assessed as inhibition of cell growth incubated for 72 hrs by CCK-8 assay; conditions: HCT-8, 72 h
HCT-116 [1] = test: Antiproliferative activity against human HCT-116 cells assessed as inhibition of cell growth by Celltiter-Glo luminescence assay; format: functional, cell-based
HCT-116 [2] = test: Antiproliferative activity against human HCT-116 cells assessed as inhibition of cell growth by thymidine plus proliferation assay; format: functional, cell-based
HCT-116 [3] = test: Antiproliferative activity against human HCT-116 cells assessed as inhibition of cell growth incubated for 72 hrs by CCK-8 assay; conditions: HCT-116, 72 h
MDA-MB-231 = test: Antiproliferative activity against human MDA-MB-231 cells assessed as inhibition of cell growth incubated for 72 hrs by CCK-8 assay; conditions: MDA-MB-231, 72 h
[4] = Drug uptake in human MDA-MB-231 cells incubated for 1 hrs by laser scanning confocal microscopic analysis; format: ADME, cell-based; conditions: mda-mb-231, 1 h, dose 0.25-2 µM
In short: (§1)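 MDA-MB231 cells were seeded at 6 × 10^4 on slides for 24 h in DMEM with 10% FBS. Cells were then PBS-washed twice, fixed in 4% formaldehyde for 2 min, and imaged by confocal microscopy (ex 405, em 460 nm).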

[5] = Drug localization in endoplasmic reticulum of human HCT-8 cells at 250 nM incubated for 8 hrs by ER-tracker red based laser scanning confocal microscopic analysis; format: ADME, cell-based; conditions: hct-8, 8 h, 0.25 µM
In short: (§2)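 HCT-8 (250 nM) and MDA-MB231 (500 nM) cells were seeded at 4 × 10^4 on slides for 24 h, then exposed to the probe for 8 h. After an HBSS wash, cells were stained with ER-Tracker Red for 20 min at 37 °C, washed twice with medium, and fixed in 4% formaldehyde for 2 min. Confocal imaging used probe ex 405/em 460 nm and tracker ex 587/em 615 nm.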

[6] = Drug uptake in human MDA-MB-231 cells at 1 uM by laser scanning confocal microscopic analysis; format: ADME, cell-based; conditions: mda-mb-231, 1 h, TDE = time-dependent effect, time < 60 min
In short: as §1

[7] = Drug localization in endoplasmic reticulum of human MDA-MB-231 cells at 500 nM incubated for 8 hrs by ER-tracker red based laser scanning confocal microscopic analysis; format: ADME, cell-based; conditions: mda-mb-231, 8 h, 0.5 µM
In short: as §2

[8] = Drug uptake in human MDA-MB-231 cells measured after compound washout by laser scanning confocal microscopic analysis; format: ADME, cell-based

Structure (SMILES) | pIC50 (HCT-8) | pIC50 (HCT-116 [3]) | pIC50 (MDA-MB-231) | other results
CC[C@H](C)[C@H]1C(=O)N[C@H](Cc2cc(Cl)c(O)c(Cl)c2)C(=O)N[C@@H](C(C)(C)O)C(=O)O[C@H](c2ccccc2)[C@H](C)/C=C/C=C(\C)[C@H](OC)C[C@@H]2O[C@@]2(C)C(=O)N1C | 7.96 | 8.38 | 7.82 | pIC50 (HCT-116 [1]): 8.59; pIC50 (HCT-116 [2]): 8.92
CC[C@H](C)[C@H]1C(=O)N[C@H](COC(=O)C2=CCC2)C(=O)N[C@@H](C(C)(C)O)C(=O)O[C@H](c2ccccc2)[C@H](C)/C=C/C=C(\C)[C@H](OC)C[C@@H]2O[C@@]2(C)C(=O)N1C | 8.54 | 7.53 | 7.36 | –
CC[C@H](C)[C@H]1C(=O)N[C@H](COC(=O)c2ccccc2)C(=O)N[C@@H](C(C)(C)O)C(=O)O[C@H](c2ccccc2)[C@H](C)/C=C/C=C(\C)[C@H](OC)C[C@@H]2O[C@@]2(C)C(=O)N1C | 7.63 | 7.86 | 7.40 | –
CC[C@H](C)[C@H]1C(=O)N[C@H](COC(=O)/C=C/c2ccccc2)C(=O)N[C@@H](C(C)(C)O)C(=O)O[C@H](c2ccccc2)[C@H](C)/C=C/C=C(\C)[C@H](OC)C[C@@H]2O[C@@]2(C)C(=O)N1C | 7.56 | 7.73 | 7.34 | –
CC[C@H](C)[C@H]1C(=O)N[C@H](COC(=O)c2cc3ccc(N(CC)CC)cc3oc2=O)C(=O)N[C@@H](C(C)(C)O)C(=O)O[C@H](c2ccccc2)[C@H](C)/C=C/C=C(\C)[C@H](OC)C[C@@H]2O[C@@]2(C)C(=O)N1C | 7.28 | 6.87 | 6.85 | Drug uptake [4]: Dose-Dependent Effect; Drug uptake [5]: Active; Drug uptake [6]: Tde; Drug uptake [7]: Active; Drug uptake [8]: Active
CC[C@H](C)[C@H]1C(=O)N[C@H](COC(=O)C2CCCCC2)C(=O)N[C@@H](C(C)(C)O)C(=O)O[C@H](c2ccccc2)[C@H](C)/C=C/C=C(\C)[C@H](OC)C[C@@H]2O[C@@]2(C)C(=O)N1C | 7.36 | 7.42 | 7.68 | –
CCCCC(=O)OC[C@H]1NC(=O)[C@H]([C@@H](C)CC)N(C)C(=O)[C@]2(C)O[C@H]2C[C@@H](OC)/C(C)=C/C=C/[C@@H](C)[C@@H](c2ccccc2)OC(=O)[C@H](C(C)(C)O)NC1=O | 7.74 | 7.57 | 7.34 | –
CCCCCCCCCC(=O)OC[C@H]1NC(=O)[C@H]([C@@H](C)CC)N(C)C(=O)[C@]2(C)O[C@H]2C[C@@H](OC)/C(C)=C/C=C/[C@@H](C)[C@@H](c2ccccc2)OC(=O)[C@H](C(C)(C)O)NC1=O | 7.78 | 7.12 | 7.01 | –
C=CC(=O)OC[C@H]1NC(=O)[C@H]([C@@H](C)CC)N(C)C(=O)[C@]2(C)O[C@H]2C[C@@H](OC)/C(C)=C/C=C/[C@@H](C)[C@@H](c2ccccc2)OC(=O)[C@H](C(C)(C)O)NC1=O | 7.45 | 7.28 | 7.09 | –
CC[C@H](C)[C@H]1C(=O)N[C@H](COC(=O)c2ccncc2)C(=O)N[C@@H](C(C)(C)O)C(=O)O[C@H](c2ccccc2)[C@H](C)/C=C/C=C(\C)[C@H](OC)C[C@@H]2O[C@@]2(C)C(=O)N1C | 7.24 | 7.99 | 7.49 | –
CC[C@H](C)[C@H]1C(=O)N[C@H](COC(C)=O)C(=O)N[C@@H](C(C)(C)O)C(=O)O[C@H](c2ccccc2)[C@H](C)/C=C/C=C(\C)[C@H](OC)C[C@@H]2O[C@@]2(C)C(=O)N1C | 7.61 | 7.76 | 7.77 | –
CC[C@H](C)[C@H]1C(=O)N[C@H](COC(=O)/C=C/c2cc(F)cc(F)c2)C(=O)N[C@@H](C(C)(C)O)C(=O)O[C@H](c2ccccc2)[C@H](C)/C=C/C=C(\C)[C@H](OC)C[C@@H]2O[C@@]2(C)C(=O)N1C | 7.60 | 7.63 | 7.10 | –
CC[C@H](C)[C@H]1C(=O)N[C@H](COC(=O)CCC(=O)O)C(=O)N[C@@H](C(C)(C)O)C(=O)O[C@H](c2ccccc2)[C@H](C)/C=C/C=C(\C)[C@H](OC)C[C@@H]2O[C@@]2(C)C(=O)N1C | 6.94 | < 6.70 | 7.28 | –
CC[C@H](C)[C@H]1C(=O)N[C@H](COC(=O)c2sc(C)nc2C)C(=O)N[C@@H](C(C)(C)O)C(=O)O[C@H](c2ccccc2)[C@H](C)/C=C/C=C(\C)[C@H](OC)C[C@@H]2O[C@@]2(C)C(=O)N1C | 7.22 | 8.54 | 7.69 | –
CC[C@H](C)[C@H]1C(=O)N[C@H](COC(=O)C2CC2)C(=O)N[C@@H](C(C)(C)O)C(=O)O[C@H](c2ccccc2)[C@H](C)/C=C/C=C(\C)[C@H](OC)C[C@@H]2O[C@@]2(C)C(=O)N1C | 7.71 | 7.37 | 7.21 | –
CC[C@H](C)[C@H]1C(=O)N[C@H](CO)C(=O)N[C@@H](C(C)(C)O)C(=O)O[C@H](c2ccccc2)[C@H](C)/C=C/C=C(\C)[C@H](OC)C[C@@H]2O[C@@]2(C)C(=O)N1C | 7.49 | 7.42 | 7.53 | –
